Laboratory results from ChEMBL document CHEMBL1156823, “Design and synthesis of novel quinone inhibitors targeted to the redox function of apurinic/apyrimidinic endonuclease 1/redox enhancing factor-1 (Ape1/ref-1)” (J Med Chem, 2010).
Activity calls are given as the source filed them. The rule behind the calls is not given here.

Columns and labels:
[1] = Growth inhibition of human Hey-C2 cells after 72 hrs by MTS assay; assay type: functional; details: Hey-C2, 72 h
In short: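 Hey-C2 ovarian cancer cells grown in RPMI 1640 with 10% fetal calf serum; 2–4,000 cells per well in triplicate, adhered overnight, then exposed to drug for 72 h at 37 °C. MTS reagent (0.05 mg/mL) added for 4 h at 37 °C, absorbance read at 490 nm, normalized to media-alone wells. GI50 is the average of three experiments.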

[2] = biological target: T1, DNA repair nuclease/redox regulator APEX1 (Homo sapiens, UniProt P27695); assay: Inhibition of Ape1/ref-1 endonuclease activity up to 100 uM
T1 sequence (P27695 whole entry): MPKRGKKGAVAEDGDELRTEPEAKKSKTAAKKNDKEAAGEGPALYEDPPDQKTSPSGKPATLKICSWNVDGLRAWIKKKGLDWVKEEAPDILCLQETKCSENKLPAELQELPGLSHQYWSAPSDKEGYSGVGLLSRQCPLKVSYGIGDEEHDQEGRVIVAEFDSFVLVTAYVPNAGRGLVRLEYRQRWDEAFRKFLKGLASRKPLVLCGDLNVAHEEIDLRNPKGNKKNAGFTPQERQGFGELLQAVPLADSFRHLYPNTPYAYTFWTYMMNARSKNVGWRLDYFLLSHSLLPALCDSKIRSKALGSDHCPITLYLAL

[3] = biological target: T1, DNA repair nuclease/redox regulator APEX1; assay: Inhibition of Ape1/ref-1 redox activity in presence of 0.02 mM DTT and human Hey-C2 cells nuclear extracts by EMSA; assay type: cell-free
In short: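 Purified Ape1 reduced with 1.0 mM DTT at 37 °C for 10 min, then diluted in PBS. Poly(dI-dC) added for 5 min, then HEX-labeled AP-1 consensus duplex (0.1 pmol) for 30 min at room temperature. Final DTT 0.02 mM.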

| Structure (SMILES) | inhibition [2] | IC50 [3] [nM] | GI50 [1] [µM] |
| --- | --- | --- | --- |
| CC1=C(/C=C(\C)C(=O)O)C(=O)c2ccccc2C1=O | inactive |  | 45 |
| COC1=C(/C=C(\C)C(=O)O)C(=O)c2ccccc2C1=O | inactive | 1000 | 40 |
| C/C(=C\C1=C(Br)C(=O)c2ccccc2C1=O)C(=O)O |  |  | 13 |
| O=C(O)CCC1=C(Br)C(=O)c2ccccc2C1=O | inactive |  | 15 |
| C/C(=C/C1=C(Cl)C(=O)c2ccccc2C1=O)C(=O)O | inactive | 2000 | 30 |
| C/C(=C\C1=CC(=O)c2ccccc2C1=O)C(=O)O | inactive | 3000 | 20 |
| COCC/C(=C\C1=C(Br)C(=O)c2ccccc2C1=O)C(=O)O | inactive | 1000 | 25 |
| CSC1=C(/C=C(\C)C(=O)O)C(=O)c2ccccc2C1=O | inactive |  | 30 |
| C/C(=C\C1=C(F)C(=O)c2ccccc2C1=O)C(=O)O | inactive |  | 50 |
| C/C(=C\C1=C(Cl)C(=O)c2ccccc2C1=O)C(=O)O | inactive |  | 15 |

Now from value to compound, other results behind:

| inhibition [2] | IC50 [3] [nM] | Structure (SMILES) | GI50 [1] [µM] |
| --- | --- | --- | --- |
| inactive |  | COCC/C(=C\C1=C(C)C(=O)c2ccccc2C1=O)C(=O)O | 30 |
| inactive |  | COCC/C(=C\C1=C(C)C(=O)C(OC)=C(OC)C1=O)C(=O)O | 200 |
| inactive | 3000 | COC1=C(OC)C(=O)C(/C=C(\C)C(=O)O)=C(Cl)C1=O | 45 |
| inactive | 1000 | C/C(=C\C1=C(Cl)C(=O)c2ccccc2C1=O)C(=O)NCCO | 8 |
| inactive |  | CCCCCCCCC/C(=C\C1=C(C)C(=O)C(OC)=C(OC)C1=O)C(=O)NCCO | 35 |
| inactive |  | COCC/C(=C\C1=C(Cl)C(=O)c2ccccc2C1=O)C(=O)O | 30 |
| inactive |  | CCCC/C(=C\C1=C(C)C(=O)C(OC)=C(OC)C1=O)C(=O)O | 85 |
| inactive |  | COC1=C(OC)C(=O)C(/C=C(\C)C(=O)O)=C(C)C1=O | 130 |
| inactive |  | CCCCCCCCC/C(=C\C1=C(C)C(=O)C(OC)=C(OC)C1=O)C(=O)O [APX-3330] | 35 |
| inactive |  | COC1=C(OC)C(=O)C(/C=C/C(=O)O)=C(C)C1=O | 250 |
